Columns and labels:
[1] = Antiepileptic activity in male CF1 mice 30 min after administration measured in subcutaneous pentylenetetrazole (scMet) test at a dose of 100 mg/kg (no. of animals treated /protected); activity value is 1/1; format: functional, Mus musculus
[2] = Antiepileptic activity in male CF1 mice 30 min after administration measured in neurological toxicity (Tox) test at a dose of 100 mg/kg (no. of animals treated /protected); activity value is 0/4; format: functional, Mus musculus
[3] = Antiepileptic activity in male CF1 mice 30 min after administration measured in maximum electroshock seizure(MES) test at a dose of 100 mg/kg (no. of animals treated /protected); activity value is 0/3; format: functional, Mus musculus
[4] = Antiepileptic activity in male CF1 mice 4 hr after administration measured in subcutaneous pentylenetetrazole (scMet) test at a dose of 100 mg/kg (no. of animals treated /protected); activity value is 0/1; format: functional, Mus musculus
[5] = Antiepileptic activity in male CF1 mice 4 hr after administration measured in maximum electroshock seizure(MES) test at a dose of 100 mg/kg (no. of animals treated /protected); activity value is 0/3; format: functional, Mus musculus
[6] = Antiepileptic activity in male CF1 mice 4 hr after administration measured in neurological toxicity (Tox) test at a dose of 100 mg/kg (no. of animals treated /protected); activity value is 0/2; format: functional, Mus musculus
Rattus norvegicus [7] = assay: Intraperitoneal dose (250 mg/Kg) reducing rat corneal kindling 0.5 hr after administration.; format: functional
In short: (§1)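 Sprague-Dawley rats (85–95 g initial) were kindled with 4 s, 8 mA corneal stimulations (butacaine anesthesia) to 10 consecutive stage 5 seizures. After a vehicle shock and a 2-day shock-free period, test drug was given ip or po and a single shock applied at time of peak effect. Seizures were scored on a modified Racine 0–5 scale. ED50 is the dose reducing severity by 50% (Litchfield–Wilcoxon).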

Rattus norvegicus [8] = assay: Average seizure score for the rat cornea 0.5 hr after intraperitoneal administration of 0 mg/Kg of compound; format: functional
In short: (§2)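 Sprague-Dawley rats (85–95 g initial weight) kindled by corneal stimulation (4 s, 8 mA) twice daily for 5 to 6 days, then once daily until 10 consecutive stage 5 seizures. Butacaine sulfate 1% applied to the cornea as a topical anaesthetic. After a vehicle shock and a 2-day shock-free period, drug given ip, then a single shock at the time of peak effect. Scored on the modified Racine scale (0–5).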

Rattus norvegicus [9] = assay: Dose reducing the seizure severity in rat cornea 0.5 hr after peroral administration.; format: functional; conditions: po; in short: as §1
[10] = Time of peak neurotoxic effect in CF1 mice; format: ADME; conditions: mouse, in vivo
In short: (§3)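 Male CF1 mice (ca. 24–34 g), compound ip in 0.5% methylcellulose suspension; neurological deficit assessed by rotorod test, time (h) of peak neurotoxic effect recorded for TD50 determination.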

Rattus norvegicus [11] = assay: Average seizure score for the rat cornea 0.5 hr after intraperitoneal administration of 250 mg/Kg of compound; format: functional; in short: as §1
Rattus norvegicus [12] = assay: Intraperitoneal dose (0 mg/Kg) reducing rat corneal kindling 0.5 hr after administration.; format: functional; in short: as §2
[13] = Time of peak neurotoxic effect in CF1 MICE after ip administration.; format: ADME, organism-based; conditions: mouse, in vivo; in short: as §3
[14] = Dose elevating electroshock induced seizure by 20% in CF1 mice after ip administration.; format: functional, Mus musculus
In short: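 In CF1 male mice (ca. 24–34 g), compound was given ip in 0.5% methylcellulose. The current giving hind limb extension in 50% of mice was found by the up-and-down method, with 15–25 mice per group and a vehicle control group run with each experimental group. At least three doses were tested. The dose raising threshold current by 20% was taken from a plot of dose against % threshold increase.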

Rattus norvegicus [15] = assay: Intraperitoneal dose (150 mg/Kg) reducing rat corneal kindling 0.5 hr after administration.; format: functional; in short: as §1
[16] = Time of peak anticonvulsant effect in CF1 MICE after ip administration.; format: functional, Mus musculus
In short: (§4)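 Male CF1 mice (ca. 24–34 g), compound in 0.5% methylcellulose suspension given ip or po; time (h) at which MES protection (against tonic hind limb extension) peaked was recorded and used for ED50 determination.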

[17] = Time of peak anticonvulsant effect in CF1 mice; format: functional, Mus musculus; in short: as §4
Rattus norvegicus [18] = assay: Average seizure score for the rat cornea 0.5 hr after intraperitoneal administration of 100 mg/Kg of compound; format: functional; in short: as §1
[19] = Dose protecting 50% of the mice from tonic hind limb extension at the time of […] after ip administration.; format: functional; conditions: Mus musculus, Hindlimb
In short: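 Phase II quantification in CF1 male mice (ca. 24–34 g), dosing ip or po in 0.5% methylcellulose suspension. ED50 is protection from tonic hind limb extension in MES. TD50 is rotorod neurotoxicity. Both were read at time of peak effect and derived by Litchfield–Wilcoxon with 95% confidence limits.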

Rattus norvegicus [20] = assay: Intraperitoneal dose (200 mg/Kg) reducing rat corneal kindling 0.5 hr after administration.; format: functional; in short: as §1
Rattus norvegicus [21] = assay: Average seizure score for the rat cornea 0.5 hr after intraperitoneal administration of 150 mg/Kg of compound; format: functional; in short: as §1
Rattus norvegicus [22] = assay: Average seizure score for the rat cornea 0.5 hr after intraperitoneal administration of 200 mg/Kg of compound; format: functional; in short: as §1
Rattus norvegicus [23] = assay: Dose reducing the seizure severity in rat cornea 1 hr after peroral administration.; format: ADME, organism-based; conditions: po; in short: as §1
Rattus norvegicus [24] = assay: Intraperitoneal dose (100 mg/Kg) reducing rat corneal kindling 0.5 hr after administration.; format: functional; in short: as §1

COC(=O)C1C(=O)C=C(Nc2ccc([N+](=O)[O-])cc2)CC1C (centres undefined)
Activity [1]: 1 | Activity [2]: 0 | Activity [3]: 0 | Activity [4]: 0 | Activity [5]: 0 | Activity [6]: 0

CCCC(CCC)C(=O)O [VALPROIC ACID]
Reduction (Rattus norvegicus [7]): 90% | Average seizure score (Rattus norvegicus [8]): 5 | ED50 (Rattus norvegicus [9]): 96 mg/kg | TPE [10]: 0.25 | Average seizure score (Rattus norvegicus [11]): 0.5 | Reduction (Rattus norvegicus [12]): 0% | TPE [13]: 0.5 | Dose [14]: 132 mg/kg | Reduction (Rattus norvegicus [15]): 76% | TPE [16]: 0.5 | TPE [17]: 0.25 | Average seizure score (Rattus norvegicus [18]): 2.6 | ED50 [19]: 248 mg/kg | Reduction (Rattus norvegicus [20]): 98% | Average seizure score (Rattus norvegicus [21]): 1.2 | Average seizure score (Rattus norvegicus [22]): 0.1 | ED50 (Rattus norvegicus [23]): 117 mg/kg | Reduction (Rattus norvegicus [24]): 49%
